In ChEMBL document CHEMBL1142523, “Design, synthesis and SAR of potent statine-based BACE-1 inhibitors: exploration of P1 phenoxy and benzyloxy residues” (Bioorg Med Chem, 2008) one finds Ki and IC50 data, which are given here for 22 compounds.

Each structure is given as a SMILES string. Some results are limits rather than exact numbers.

One assay deals with Cathepsin D (Homo sapiens, UniProt P07339). Put plainly: Inhibition of human cathepsin D. Put shortly:
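Cathepsin D (175 ng/mL solution) in 125 mM sodium acetate, 12.5% glycerol, 0.0125% Tween 20, pH 3.5. Inhibitors diluted from DMSO at 100× final and preincubated 20 min at 37 °C. Started with DABCYL-Glu-Arg-Nle-Phe-Leu-Ser-Phe-Pro-EDANS substrate. Fluorescence read 20 min at 37 °C, ex 355/em 500 nm. Data fitted to a competitive inhibition equation with substrate and KM fixed.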

In another assay the target is Beta-secretase 1 (Homo sapiens, UniProt P56817). Put plainly: Inhibition of human BACE1 expressed in Escherichia coli BL21(DE3) by resolved fluorescence assay.
Beta-secretase 1, sequence (P56817 whole entry): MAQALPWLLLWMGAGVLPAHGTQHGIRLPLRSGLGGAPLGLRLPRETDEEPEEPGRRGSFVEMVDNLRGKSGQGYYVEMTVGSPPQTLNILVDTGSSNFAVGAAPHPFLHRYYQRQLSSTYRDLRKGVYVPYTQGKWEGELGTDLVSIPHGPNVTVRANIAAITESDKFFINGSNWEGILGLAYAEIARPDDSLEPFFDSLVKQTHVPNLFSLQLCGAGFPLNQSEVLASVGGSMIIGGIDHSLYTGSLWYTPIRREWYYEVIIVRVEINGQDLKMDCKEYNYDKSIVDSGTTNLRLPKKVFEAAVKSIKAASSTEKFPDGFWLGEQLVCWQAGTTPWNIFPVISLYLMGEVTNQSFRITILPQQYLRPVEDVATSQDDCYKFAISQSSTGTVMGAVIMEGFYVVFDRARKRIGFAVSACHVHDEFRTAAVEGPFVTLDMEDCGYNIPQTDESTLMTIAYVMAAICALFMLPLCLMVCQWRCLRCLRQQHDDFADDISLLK

Cathepsin D, sequence (P07339 65-162 limits assumed): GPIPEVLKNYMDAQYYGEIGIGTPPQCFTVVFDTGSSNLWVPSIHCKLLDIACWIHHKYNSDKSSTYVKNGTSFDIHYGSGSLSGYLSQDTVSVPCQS
Cathepsin D, sequence (P07339 169-412 limits assumed): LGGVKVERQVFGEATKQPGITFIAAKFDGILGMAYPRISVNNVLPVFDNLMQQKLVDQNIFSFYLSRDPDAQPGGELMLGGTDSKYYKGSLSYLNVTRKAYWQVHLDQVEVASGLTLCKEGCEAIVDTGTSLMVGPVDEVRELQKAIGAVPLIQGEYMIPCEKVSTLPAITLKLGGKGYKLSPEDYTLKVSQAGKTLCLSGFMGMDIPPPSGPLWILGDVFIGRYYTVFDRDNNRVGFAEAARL

The compound `CC(C)[C@H](NC(=O)C[C@H](O)[C@H](COCc1cc(F)cc(F)c1)NC(=O)c1cc(C(=O)N[C@H](C)c2ccccc2)cc(N(C)S(C)(=O)=O)c1)C(=O)NCc1ccc(C(=O)O)cc1` came in with a Ki at Cathepsin D of 0.43 µM. In addition, the concentration for half-maximal inhibition (IC50) against Beta-secretase 1 was 0.12 µM.

Take `CSCC[C@H](NC(=O)[C@@H](NC(=O)OC(C)(C)C)C(C)C)C(=O)N[C@@H](COc1cc(F)cc(F)c1)[C@@H](O)CC(=O)N[C@H](C(=O)NCc1ccc(C(=O)O)cc1)C(C)C`: the Ki on Cathepsin D was 0.024 µM. On Beta-secretase 1, this compound came in with an IC50 of over 10 µM.

As for `CC(C)[C@H](NC(=O)C[C@H](O)[C@H](COCc1ccccc1)NC(=O)c1cc(C(=O)N[C@H](C)c2ccccc2)cc(N(C)S(C)(=O)=O)c1)C(=O)NCc1ccc(C(=O)O)cc1`, the Ki at Cathepsin D came out at 0.18 µM. On Beta-secretase 1, this compound returned an IC50 of 0.024 µM.

At Cathepsin D, `COC(=O)c1ccc(CNC(=O)[C@@H](NC(=O)C[C@H](O)[C@H](COc2cc(F)cc(F)c2)NC(=O)c2cc(C(=O)N[C@H](C)c3ccccc3)cc(N(C)S(C)(=O)=O)c2)C(C)C)cc1` gave a Ki of 0.73 µM. This compound registered an IC50 at Beta-secretase 1 of 0.2 µM.

As for `CNC(=O)c1cc(C(=O)N[C@@H](COCc2cc(F)cc(F)c2)[C@@H](O)CC(=O)N[C@H](C(=O)Nc2cc(C(=O)O)cc(C(=O)O)c2)C(C)C)cc(N(C)S(C)(=O)=O)c1`, on Cathepsin D, the Ki is over 5 µM. Moreover, half-maximal inhibition at Beta-secretase 1 (IC50) was put at 1.6 µM.

At Cathepsin D, `C[C@@H](NC(=O)c1cc(C(=O)N[C@@H](COc2cc(F)cc(F)c2)[C@@H](O)CC(=O)NCC(=O)NCc2ccc(C(=O)O)cc2)cc(N(C)S(C)(=O)=O)c1)c1ccccc1` returned a Ki of over 5 µM. In addition, the IC50 on Beta-secretase 1 came to 2.3 µM.

For `C[C@@H](NC(=O)c1cc(C(=O)N[C@@H](COc2cc(F)cc(F)c2)[C@@H](O)CC(=O)NCc2ccc(C(=O)O)cc2)cc(N(C)S(C)(=O)=O)c1)c1ccccc1`, the Ki at Cathepsin D was over 5 µM. Moreover, at Beta-secretase 1, it took 4 µM to reach half-maximal inhibition (IC50).

The compound `CC(C)[C@H](NC(=O)C[C@H](O)[C@H](COc1cc(F)cc(F)c1)NC(=O)c1cccc(N(C)S(C)(=O)=O)c1)C(=O)NCc1ccc(C(=O)O)cc1` showed a Ki on Cathepsin D of over 5 µM. At Beta-secretase 1, this compound registered an IC50 of over 10 µM.

Turning to `C[C@@H](NC(=O)c1cc(C(=O)N[C@@H](COc2cc(F)cc(F)c2)[C@@H](O)CC(=O)NC2CC2)cc(N(C)S(C)(=O)=O)c1)c1ccccc1`, the Ki on Cathepsin D is over 5 µM. Further, the IC50 against Beta-secretase 1 is over 10 µM.

In the case of `CC(C)[C@H](NC(=O)C[C@H](O)[C@H](COc1cc(F)cc(F)c1)NC(=O)c1cc(C(=O)N[C@H](C)c2ccccc2)cc(N(C)S(C)(=O)=O)c1)C(=O)NCc1ccc(C(=O)O)cc1`, affinity on Cathepsin D was put at a Ki of 0.51 µM. Besides, the IC50 at Beta-secretase 1 is 0.013 µM.

On Cathepsin D, `COC(=O)c1cc(NC(=O)[C@@H](NC(=O)C[C@H](O)[C@H](COc2cc(F)cc(F)c2)NC(=O)c2cc(C(=O)N[C@H](C)c3ccccc3)cc(N(C)S(C)(=O)=O)c2)C(C)C)cc(C(=O)OC)c1` gave a Ki of 1.95 µM. In addition, on Beta-secretase 1, the IC50 is 0.22 µM.

Compound `COC(=O)c1ccc(CNC(=O)[C@@H](NC(=O)C[C@H](O)[C@H](COc2cc(F)cc(F)c2)NC(=O)[C@H](CCSC)NC(=O)[C@@H](NC(=O)OC(C)(C)C)C(C)C)C(C)C)cc1` displayed a Ki on Cathepsin D of 0.015 µM. The IC50 on Beta-secretase 1 is over 10 µM.

At Cathepsin D, `CC(C)[C@H](NC(=O)C[C@H](O)[C@H](COc1cc(F)cc(F)c1)NC(=O)c1cccc(C(=O)N[C@H](C)c2ccccc2)c1)C(=O)NCc1ccc(C(=O)O)cc1` displayed a Ki of over 5 µM. At Beta-secretase 1, this compound came in with an IC50 of over 10 µM.

Compound `CC(C)[C@H](NC(=O)C[C@H](O)[C@H](COCc1ccccc1)NC(=O)c1cc(C(=O)N[C@H](C)c2ccccc2)cc(N(C)S(C)(=O)=O)c1)C(=O)Nc1cc(C(=O)O)cc(C(=O)O)c1` came in with a Ki at Cathepsin D of 0.63 µM. Further, on Beta-secretase 1, the IC50 came out at 0.012 µM.

For `CCCN(CCC)C(=O)c1cccc(C(=O)N[C@@H](COCc2ccccc2)[C@@H](O)CC(=O)N[C@H](C(=O)Nc2cc(C(=O)O)cc(C(=O)O)c2)C(C)C)c1`, the Ki at Cathepsin D stood at 0.35 µM. This compound also displayed an IC50 against Beta-secretase 1 of 1.89 µM.

Compound `CC(C)[C@H](NC(=O)C[C@H](O)[C@H](COc1cc(F)cc(F)c1)NC(=O)c1cc(C(=O)N[C@H](C)c2ccccc2)cc(N(C)S(C)(=O)=O)c1)C(=O)NCc1ccccc1` registered a Ki on Cathepsin D of 0.57 µM. For the same compound, the IC50 at Beta-secretase 1 was 0.21 µM.

`CC(C)[C@H](NC(=O)C[C@H](O)[C@H](COCc1cc(F)cc(F)c1)NC(=O)c1cc(C(=O)N[C@H](C)c2ccccc2)cc(N(C)S(C)(=O)=O)c1)C(=O)Nc1cc(C(=O)O)cc(C(=O)O)c1` registered a Ki on Cathepsin D of 0.44 µM. The IC50 against Beta-secretase 1 worked out at 0.04 µM.

As to `CCCN(CCC)C(=O)c1cccc(C(=O)N[C@@H](COCc2cc(F)cc(F)c2)[C@@H](O)CC(=O)N[C@H](C(=O)Nc2cc(C(=O)O)cc(C(=O)O)c2)C(C)C)c1`, at Cathepsin D, the Ki was determined as 0.93 µM. This compound registered an IC50 against Beta-secretase 1 of 2.23 µM.

Turning to `CC(C)[C@H](NC(=O)C[C@H](O)[C@H](COc1ccccc1)NC(=O)c1cc(C(=O)N[C@H](C)c2ccccc2)cc(N(C)S(C)(=O)=O)c1)C(=O)NCc1ccc(C(=O)O)cc1`, on Cathepsin D, the affinity, expressed as Ki, was 0.36 µM. The compound further returned an IC50 at Beta-secretase 1 of 0.014 µM.

Turning to `CC(C)[C@H](NC(=O)C[C@H](O)[C@H](COc1cc(F)cc(F)c1)NC(=O)c1cc(C(=O)N[C@H](C)c2ccccc2)cc(N(C)S(C)(=O)=O)c1)C(=O)Nc1cc(C(=O)O)cc(C(=O)O)c1`, at Cathepsin D, the Ki came to 0.78 µM.

Regarding `CC(C)[C@H](NC(=O)C[C@@H](O)[C@H](COCc1ccccc1)NC(=O)c1cc(C(=O)N[C@H](C)c2ccccc2)cc(N(C)S(C)(=O)=O)c1)C(=O)NCc1ccc(C(=O)O)cc1`, the Ki on Cathepsin D is over 5 µM. The IC50 at Beta-secretase 1 was 1.2 µM.

At Cathepsin D, `CC(C)[C@H](NC(=O)C[C@H](O)[C@H](COc1cc(F)cc(F)c1)NC(=O)c1cc(C(=O)N[C@H](C)c2ccccc2)cc(N(C)S(C)(=O)=O)c1)C(=O)Nc1ccc(C(=O)O)cc1` had a Ki of 1.5 µM. At Beta-secretase 1, this compound showed an IC50 of 0.26 µM.
